Measured values of several laboratories.
Each line is one published result; the experiments were not run side by side.
Target: TRAF2 and NCK-interacting protein kinase (TNIK, Homo sapiens, UniProt Q9UKE5)

With O=C(c1ccc(Nc2ncc(Cl)c(-c3ccc(Cl)s3)n2)cc1)N1CCC(N2CCCC2)CC1 the remaining binding was 43% (binding, competition with immobilised ligand; 1 µM).
CCN1CCN(Cc2ccc(C(=O)Nc3ccc(C)c(Oc4ccc5c(c4)CC(=O)N5)c3)cc2C(F)(F)F)CC1 has a remaining binding of 79% (binding, competition with immobilised ligand; 1 µM).
F[C@@H]1CCN(c2nccc(-c3cnn4ncccc34)n2)C1 has a remaining binding of 100% (binding; 1 µM).
CNC(=O)[C@@H]1CC[C@@H](n2c(-c3ccc4cnccc4c3)nc3ccc(C(=O)NCc4cccc(C(N)=O)c4)cc32)C1 gave a remaining binding of 90% (binding, competition with immobilised ligand; 1 µM).
O=C(Nc1cccnn1)N1CCC(=Cc2cccc(Oc3ccc(C(F)(F)F)cn3)c2)CC1 gave a remaining binding of 100% (cell-free assay, competition with immobilised ligand; 1 µM).
For c1cnn2ncc(-c3ccnc(N4CCC45COC5)n3)c2c1, the remaining binding was 72% (binding; 1 µM).
C[C@@H](c1cccc(C#N)c1)n1cc(Cl)cc(C(N)=O)c1=N has a remaining binding of 56% (cell-free assay, competition with immobilised ligand; 1 µM).
O=C(NCC1CCOCC1)c1n[nH]cc1NC(=O)c1c(F)cccc1F gave a remaining binding of 84% (binding, competition with immobilised ligand; 1 µM).
With CNC(=O)Nc1ccc2c(c1)CC[C@@]21OC(=O)N(CC(=O)N(Cc2ccc(F)cc2)[C@@H](C)C(F)(F)F)C1=O the remaining binding was 93% (cell-free assay, competition with immobilised ligand; 1 µM).
With c1cncc(-c2cccc(Nc3nccc(NC4CCCCC4)n3)c2)c1 the remaining binding was 33% (binding, competition with immobilised ligand; 10 µM).
The remaining binding of CC(=O)Nc1c(C(C)=O)c(=O)n(C)c2nc(-c3ccc(Cl)cc3Cl)c(-c3ccc(Cl)cc3)cc12 is reported as 100% (cell-free assay, competition with immobilised ligand; 1 µM).
CN(CCCC(F)(F)F)c1nccc(-c2cnn3ncccc23)n1 has a remaining binding of 100% (binding; 1 µM).
With O=C(c1ccc(Nc2nccc(-c3cc4ccccc4s3)n2)cc1)N1CCC(N2CCCC2)CC1 the remaining binding was 79% (binding, competition with immobilised ligand; 1 µM).
C[C@@H](c1ccc(-n2cnc3c(N)ncnc32)cc1)N1CCc2nn(C)c(Cc3ccccc3)c2C1=O has a remaining binding of 76% (binding, competition with immobilised ligand; 0.1 µM).
With O=C(NCCCN1CCOCC1)c1ccc(Nc2ncc(Cl)c(-c3ccc(Cl)s3)n2)cc1 the remaining binding was 44% (binding, competition with immobilised ligand; 1 µM).
N[C@@H]1CCN(c2nccc(-c3cnn4ncccc34)n2)C1 has a remaining binding of 100% (binding; 1 µM).
For CC1=C(C#N)C(c2ccc3c(c2)c(NC(=O)c2ccccc2C)nn3C)C(C#N)=C(C)N1, the remaining binding was 98% (cell-free assay, competition with immobilised ligand; 1 µM).
C[C@H]1CCN(c2nccc(-c3cnn4ncccc34)n2)C1 has a remaining binding of 100% (binding; 1 µM).
For CCC(=N\O)/C(C)=C/c1ccc(F)cc1, the remaining binding was 93% (cell-free assay, competition with immobilised ligand; 1 µM).
With Cc1cnn2ncc(-c3ccnc(N(C)C)n3)c2c1 the remaining binding was 80% (binding; 1 µM).
COc1ncc2cc3ccccc3nc2c1C#N gave a remaining binding of 100% (cell-free assay, competition with immobilised ligand; 5 µM).
